Measurements of several laboratories.
Each line is one published result; the experiments were not run side by side.
Target: 5'-AMP-activated protein kinase catalytic subunit alpha-2 (PRKAA2, Homo sapiens, UniProt P54646)

Structure (SMILES) | test | conditions | remaining binding
c1cnn2ncc(-c3ccnc(N4CCC45COC5)n3)c2c1 | binding | 1 µM | 91%
O=C(c1ccc(Nc2ncc(Cl)c(-c3cc4ccccc4s3)n2)cc1)N1CCC(N2CCCC2)CC1 | binding, competition with immobilised ligand | 1 µM | 4%
c1cncc(-c2cccc(Nc3nccc(NC4CCCCC4)n3)c2)c1 | binding, competition with immobilised ligand | 10 µM | 23%
CN(C)c1ncnc(-c2ccc3nc(Nc4cc(CN5CCN(C(=O)CC(F)(F)F)CC5)ccn4)[nH]c3c2)c1Cl | cell-free assay, competition with immobilised ligand | 1 µM | 100%
O=C(Nc1c[nH]nc1C(=O)NC1CCNCC1)c1cc(F)cc(F)c1 | binding, competition with immobilised ligand | 1 µM | 100%
F[C@@H]1CCN(c2nccc(-c3cnn4ncccc34)n2)C1 | binding | 1 µM | 100%
COc1cnc(Nc2cccc(S(N)(=O)=O)c2)nc1N1CCN(c2ccccc2)CC1 | binding, competition with immobilised ligand | 1 µM | 100%
Cc1c[nH]c2nccc(Oc3c(F)cc(Nc4cc(Cl)nc(N)n4)cc3F)c12 | cell-free assay, competition with immobilised ligand | 0.1 µM | 89%
CC1CCCN1c1nccc(-c2cnn3ncccc23)n1 (stereo not shown) | binding | 1 µM | 100%
O=C(NCCCN1CCOCC1)c1ccc(Nc2ncc(Cl)c(-c3ccc(Cl)s3)n2)cc1 | binding, competition with immobilised ligand | 1 µM | 17%
COc1cnc(Nc2cccc(S(N)(=O)=O)c2)nc1N1CCN(c2ccccc2)C(=O)C1 | binding, competition with immobilised ligand | 1 µM | 100%
CNC(=O)Nc1ccc2c(c1)CC[C@@]21OC(=O)N(CC(=O)N(Cc2ccc(F)cc2)[C@@H](C)C(F)(F)F)C1=O | cell-free assay, competition with immobilised ligand | 1 µM | 99%
Cc1cnc(Nc2ccc(C(=O)N3CCC(N4CCCC4)CC3)cc2)nc1-c1cc2ccccc2s1 | binding, competition with immobilised ligand | 1 µM | 7%
Cc1nc(N2CC[C@@H](O)C2)ncc1-c1cc(C(F)(F)F)cc2[nH]ncc12 | cell-free assay, competition with immobilised ligand | 1 µM | 100%
COc1ccnn2ncc(-c3ccnc(N(C)C)n3)c12 | binding | 1 µM | 79%
C[C@@H](c1ccc(-n2cnc3c(N)ncnc32)cc1)N1CCc2nn(C)c(Cc3ccccc3)c2C1=O | binding, competition with immobilised ligand | 0.1 µM | 100%
C[C@@H]1CCN(c2nccc(-c3cnn4ncccc34)n2)C1 | binding | 1 µM | 74%
CCC(=O)N[C@@H]1CC[C@H](C(=O)N(C)c2ccc(-c3nc4ccccc4o3)cc2)C1 | cell-free assay, competition with immobilised ligand | 1 µM | 74%
CN(C)c1nccc(-c2cnc3ncccn23)n1 | binding | 1 µM | 80%
Cc1c(NC(=O)c2cc(C(N)=O)nc3cc(F)ccc23)c(C(F)(F)F)nn1Cc1ccc(C(C)(C)C)cc1 | cell-free assay, competition with immobilised ligand | 1 µM | 100%
N[C@H]1CCN(c2nccc(-c3cnn4ncccc34)n2)C1 | binding | 1 µM | 100%
C=CC(=O)N1CCC(C(=O)NCC(=O)N2CCN(c3nc(-c4cnc(N)nc4C(F)F)nc(N4CCOCC4)n3)CC2)CC1 | binding, competition with immobilised ligand | 1 µM | 100%
